Shown is part of a subset that was picked to be rich in hits.
Hep lipid drop = hepatic lipid droplet formation modulation. AML12 mouse hepatocytes, oleate lipid droplets, BODIPY imaging. inhibition, % at 6.5 µM. hit rate 0.4% among 240,000;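 active = lipid droplet intensity inhibited by at least 50%, with more than 500 cells counted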
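Assay system: AML12 hepatocytes (mouse); Probe or stimulus: oleic acid at 100 µM to induce lipid droplet formation; Dosing: compound at 6.5 µM only; Schedule: compound with oleate, overnight; Detection: fluorescence imaging, 20x objective, two fields per well; Measure: % inhibition of lipid droplet signal.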
MPTP block = blocks calcium-induced mitochondrial swelling | isolated mouse mitochondria, Ca2+ swelling absorbance, 30 min | inhibition, % at 10 µM | hit rate 1.4% among 360,000 | AID 602449;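 active = inhibition of 50% or more, scaled per plate between neutral and stimulator controls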;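 note: 0% = DMSO wells given calcium and 100% = 1 mM EGTA wells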
L major viab = reduces viability of Leishmania major promastigotes | inhibition, % at 10 µM | hit rate 9% among 200,000 | resazurin fluorescence viability; in the data active = inhibition above about 50%;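 note: promastigotes grown with compound for 44 hours at 28 °C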
T cruzi repl = blocks replication of Trypanosoma cruzi; T. cruzi beta-gal in NIH3T3, luminescence, 90 h; AID 1885; hit rate 1.4% among 300,000; inhibition, % (test concentration not listed);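 active = mean inhibition across valid replicates above about 55%, limit read from the data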;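 note: signal also drops with host cell toxicity which is not excluded here; 0% = plate median of DMSO wells and 100% = zero luminescence signal; higher percent means less beta-gal luminescence so fewer parasites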
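Read-out: Parasite load inhibition, % | Test system: Mouse NIH/3T3 fibroblasts infected with β-gal-expressing T. cruzi Tulahuen C4 | Amount: 5,000 cells/well | Medium: DMEM, 2% fetal bovine serum | Signal: GalScreen β-gal luminescence, detergent lysis, 60 min | Timing: 3 h attach, ≥90 h co-culture | Also added: Tulahuen C4 trypomastigotes, 5000/well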
DTT redox prof = compounds producing H2O2 with reducing agent – biochemical, NIH compound library profiling, artefact control for MLSCN library redox annotation, primary screen; DTT-dependent redox cycling H2O2, phenol red/HRP absorbance; 100% = 100 µM peroxide control, 0% = buffer; activation, % at 10 µM; hit rate 0.03% among 200,000; AID 878;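 active = activation of at least 50% relative to the plate's high and low controls in the primary single-dose screen; inactive = activation below 50%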;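 note: compound incubated with DTT at 0.8 mM final as the reducing agent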
Active calls of the source: *; . = not tested or not shown.

SMILES	Hep lipid drop	MPTP block	L major viab	T cruzi repl	DTT redox prof
CC(C)(C)c1oc(C(=O)O)cc1CN1CCOCC1	-1.0	0.8	.	14.7	.
Cc1cc(C)cc(NC(=O)c2sc3nc(C)cc(C)c3c2N)c1	5.3	1.1	.	9.0	.
Cc1ccc(NC(=S)N2CCC(N(C)CC3CCCO3)CC2)cc1C (configuration not stated)	-3.1	1.0	86.5*	19.8	-0.8
N#Cc1cc2ccc(N3CCOCC3)cc2cc1C#N	-23.5	1.4	98.8*	-63.7	1.4
NCCCCCc1nnc(SCc2ccc(Cl)cc2Cl)o1	.	-5.0	100.3*	12.1	1.1
COc1ccc(-c2cc(C(=O)Nc3cc(S(=O)(=O)N4CCOCC4)ccc3N3CCOCC3)c3ccccc3n2)cc1	21.4	1.0	65.0*	42.0	-3.3
CC(NC(=O)c1cc(COc2ccc(-n3cncn3)cc2)on1)c1ccc(F)cc1 (configuration not stated)	.	0.4	.	.	.
CCOc1ccc(N2C(=O)CS/C2=N/NC(=O)COc2ccc3ccccc3c2)cc1	.	1.2	99.2*	4.1	-6.3
COc1ccc(C2=CC(=O)CC(c3ccccc3)C2)cc1 (configuration not stated)	11.7	-0.5	59.1*	7.6	-1.7
CN(C)C(=O)CN1C(=O)NC2(CCc3ccccc32)C1=O (configuration not stated)	-2.9	-0.8	.	-20.2	.
Nc1ccc(N2CCN(c3cccc(Cl)c3)CC2)cc1	16.1	5.8	89.3*	19.6	-0.1
O=C(COC(=O)c1ccccc1Nc1ccc(SC(F)F)cc1)NC1CC1	-11.5	25.9	61.0*	9.0	0.3
CCOC(=O)N1CCN(C(=O)c2ccc(CSc3ccc(Cl)cc3)cc2)CC1	-1.1	1.0	22.0	27.4	-0.3
CC(C)[C@H](NC(=O)c1ccc(Cl)cc1Cl)C(=O)NNC(=O)c1ccco1	.	-2.6	.	.	.
Cc1ccc(NC(=O)COC(=O)c2csc3c2CCC(C)C3)cc1S(=O)(=O)N1CCCCC1 (configuration not stated)	4.1	19.8	2.5	-16.9	1.0
COc1ccc(S(=O)(=O)Nc2cc(C(=O)NC(C)C)ccc2N2CCOCC2)cc1	0.7	-0.5	2.3	-1.4	0.1
O=C(N/N=C/c1cc(Br)ccc1O)c1ccccc1Cl	-1.1	11.3	98.2*	-19.0	0.0
N#CC1=C(N)Oc2c(ccc3ccccc23)C1c1ccsc1 (configuration not stated)	.	4.2	1.1	75.4*	18.8
COc1ccc(C(=S)N2CCOCC2)cc1OC(=O)c1ccc([N+](=O)[O-])cc1[N+](=O)[O-]	1.8	0.2	.	-0.1	.
CCOC(=O)c1c(NC(=O)CN2C(=O)NC(C)(c3ccccc3)C2=O)sc(C)c1C (configuration not stated)	-11.0	0.1	70.0*	19.9	-0.2
CCN1C(=O)/C(=C/C=C2/Sc3ccccc3N2CCO)SC1=S	46.9	17.5	1.3	-0.5	0.7
COc1ccc(/C=C(\C#N)C(=O)C(C)(C)n2cncn2)cc1	45.2	0.3	-7.2	-8.2	-0.5
CC1(C)C(C=C(Cl)Cl)C1C(=O)Nc1ccc([N+](=O)[O-])cc1 (configuration not stated)	-4.0	.	87.8*	.	-0.2
Cc1ccc(NCC(=O)c2ccc(C)cc2)cc1	-2.0	0.2	.	56.5*	.
Cc1nnc(SCC(=O)Nc2c(C)n(C)n(-c3ccccc3)c2=O)n1Cc1ccccc1	12.5	-1.8	-2.2	1.8	-1.7
SMILES	Hep lipid drop	MPTP block	L major viab	T cruzi repl	DTT redox prof
O=C(c1ccc2c(c1)OCCO2)N1CCN(c2ccc(C(F)(F)F)cn2)CC1	.	0.2	.	.	.
CCOC(=O)CC1=CCc2c1ccc(OC)c2OC	.	0.5	.	.	.
COc1ccccc1N1CCN(C(=O)C2CCN(S(=O)(=O)c3ccccc3F)CC2)CC1	.	-1.7	.	.	.
O=C(COC(=O)C1CCC1)NCc1ccc(Cl)cc1Cl	.	-0.4	.	-4.3	.
CNC(=O)c1ccc(S(=O)(=O)c2ccc(Cl)cc2)c(NC(C)=O)c1	-16.4	-0.7	.	4.7	.
Clc1ccc(OCCCCCN2CCOCC2)cc1	-1.4	-1.2	.	16.4	.
O=C(N/N=C1\CCCc2ccccc21)c1ccccc1[N+](=O)[O-]	-3.7	-0.2	99.8*	-0.1	3.5
O=C(OCC(=O)N1CCc2ccccc21)[C@@H]1CCCN1S(=O)(=O)c1ccccc1F	.	0.0	.	.	.
CCOc1ccc(/C(CC)=N/NC(=O)C2(C)CC2(Br)Br)cc1 (configuration not stated)	-2.2	0.5	58.0*	5.3	0.1
CCCCCc1cc(=O)oc2c(C(CCN3CCCC(C)C3)c3cc(OC)c(OC)c(OC)c3)c(OC)cc(OC)c12 (configuration not stated)	19.2	9.1	.	50.3	.
Cc1nc(-c2ccc(NC(=O)c3ccccc3C)cc2)cs1	-5.1	-0.2	50.3*	-21.5	-0.7
CSc1ccc(C(O)c2ncc(-c3ccccc3Cl)[nH]2)cc1 (configuration not stated)	.	1.9	.	.	.
Cc1ccc(C)c2nc3sc(C(=O)N4CCCc5ccccc54)c(N)c3cc12	.	2.0	-2.0	65.9*	3.0
COc1ccc2[nH]c(=O)c(CN(CCCN(C)C)C(=O)Nc3ccc(F)cc3)cc2c1	.	0.4	0.7	19.2	0.5
Cc1cccc(OCCCn2ccnc2)c1	-0.6	0.4	98.4*	20.1	0.7
NS(=O)(=O)c1ccc(N/N=C/c2cn(-c3ccccc3)nc2-c2cccs2)c([N+](=O)[O-])c1	23.6	2.8	0.3	67.4*	-0.3
COc1ccc(C2=Cc3ccccc3C(CC(=O)C3CC3)N2c2ccc(-c3cc(OC)c(OC)c(OC)c3)cc2)cc1 (configuration not stated)	.	0.1	.	.	.
CC(C)OCCCNC(=O)C1CCN(S(=O)(=O)N2CCCC2)CC1	-72.9	0.0	-4.2	-4.3	0.7
CCCCSC(=S)NC1CCS(=O)(=O)C1 (configuration not stated)	17.2	-0.1	95.2*	4.3	0.0
N#Cc1c(N2CCCCC2)nc(N2CCCCC2)c2c1CCN(Cc1ccccc1)C2	-2.8	0.5	100.2*	56.3*	-0.6
CCOC(=O)[C@H]1[C@H]2COc3ccc(C)cc3[C@@H]2N2C(=O)CN(C)C(=O)[C@@]12C	.	-0.3	.	.	.
Cc1ccccc1NC(=S)NCC1CCN(C(C)c2ccccc2)C1 (configuration not stated)	-1.9	2.0	76.3*	57.8*	0.7
Clc1ccc(C2CC(c3ccco3)n3ncnc3N2)cc1Cl (configuration not stated)	0.4	-3.6	51.4*	12.1	0.6
COc1ccc2nc(NC(=O)CCn3cccc3)sc2c1	.	0.2	55.9*	-17.2	-1.3
CC1C(=O)N2CCCc3cc(S(=O)(=O)Nc4ccccc4C(N)=O)cc1c32 (configuration not stated)	.	-1.8	.	5.6	.
CS(=O)(=O)N1CCc2cc(S(=O)(=O)N3CCN(Cc4ccc5c(c4)OCO5)CC3)ccc21	2.0	0.0	89.2*	22.6	0.8
Cc1ccccc1Nc1nnc(SCC(=O)c2c(N)n(C3CC3)c(=O)[nH]c2=O)s1	.	-1.7	.	.	.
